Measured values from ChEMBL document CHEMBL1122150, “Synthesis and biological activity of benzothiazolo- and benzoxazolo[3,2-a]quinolinium salts” (1982).

Tests used:
[1] = system: KB; test: The cytotoxic activity was determined against KB cell line.; assay type: functional, Mus musculus; details: Homo sapiens, read-out: ED50 (the source's name)
Summary of the method: (§1)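 KB or HeLa monolayers were grown in Eagle's MEM with 10% fetal calf serum and subcultured every 6–7 days. Drugs were suspended in sterile 0.5% carboxymethylcellulose. 6-Mercaptopurine at 1 μM was the positive control in every run. Cytotoxic concentration is expressed in μg/mL.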

[2] = system: P388; test: Percentage of treated /control was determined against P-388 leukemia in […] mice, at a dose of 320 mg/kg; assay type: functional, Mus musculus
[3] = system: P388; test: Percentage of treated /control was determined against P-388 leukemia in […] mice, at a dose of 100 mg/kg; assay type: functional, Mus musculus
Summary of the method: (§2)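 Female BDF1 mice bearing P-388 ascitic leukemia, run per standard NCI protocol. Single ip dose on day 1, suspended in 0.9% NaCl with 0.10% Tween 80 and serially diluted in saline. T/C% = median survival time of treated mice / median survival of controls × 100. 5-Fluorouracil at 200 mg/kg as positive control. Groups of 6; mean of three tests.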

[4] = system: HeLa; test: The cytotoxic activity was determined against HeLa cell line; assay type: functional, Mus musculus; details: Homo sapiens, read-out: ED50 (the source's name); summary of the method: as §1
[5] = system: Mus musculus; test: Antitumor activity against Ehrlich Ascites tumor after intraperitoneal administration at a dose of 250 mg/kg in mice; 6/6; assay type: functional
[6] = system: Mus musculus; test: Antitumor activity against Ehrlich Ascites tumor after intraperitoneal administration at a dose of 400 mg/kg in mice; 0/6; assay type: functional
[7] = system: Mus musculus; test: Antitumor activity against Ehrlich Ascites tumor after intraperitoneal administration at a dose of 90 mg/kg in mice; 3/5; assay type: functional
[8] = system: Mus musculus; test: Antitumor activity against P-388 ascitic leukemia in mice, at a dose of 200 mg/kg; 6/6; assay type: functional
[9] = system: Mus musculus; test: Antitumor activity against P-388 ascitic leukemia in mice, at a dose of 400 mg/kg; 0/6; assay type: functional
[10] = system: Mus musculus; test: No of survivors was determined for Ehrlich Ascites tumor after intraperitoneal administration at a dose of 100 mg/kg in mice; 6/6; assay type: functional
[11] = system: Mus musculus; test: No of survivors was determined for P-388 ascitic leukemia in mice, at a dose of 100 mg/kg; 6/6; assay type: functional
[12] = system: Mus musculus; test: Long term survivors/no of treated mice was determined for Ehrlich Ascites tumor after intraperitoneal administration at a dose of 100 mg/kg in mice; 12/12; assay type: functional
[13] = system: Mus musculus; test: Antitumor activity against Ehrlich Ascites tumor after intraperitoneal administration at a dose of 150 mg/kg in mice; 6/6; assay type: functional
[14] = system: Mus musculus; test: Percentage of treated /control was determined against P-388 ascitic leukemia in […] mice, at a dose of 200 mg/kg; assay type: functional; summary of the method: as §2
[15] = system: Mus musculus; test: Percentage of treated /control was determined against P-388 ascitic leukemia in mice, at a dose of 100 mg/kg; assay type: functional; summary of the method: as §2
[16] = system: Mus musculus; test: Percentage of treated /control was determined for Ehrlich Ascites tumor after intraperitoneal administration at a dose of 100 mg/kg in mice; assay type: functional
Summary of the method: (§3)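 Female Albino Swiss mice, five to six weight-matched per group, implanted ip with 1×10^6 viable Ehrlich ascites cells (Trypan blue count). Single ip dose 24 h after implantation (day 1), suspended in 0.9% NaCl with 0.10% Tween 80 and serially diluted in saline. T/C% read at day 12. Survival followed 60 days. Mean of three tests (two at 90 and 100 mg/kg).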

[17] = system: Mus musculus; test: Percentage of treated /control was determined for Ehrlich Ascites tumor after intraperitoneal administration at a dose of 150 mg/kg in mice; assay type: functional; summary of the method: as §3
[18] = system: Mus musculus; test: Percentage of treated /control was determined for Ehrlich Ascites tumor after intraperitoneal administration at a dose of 200 mg/kg in mice; assay type: functional; summary of the method: as §3
[19] = system: Mus musculus; test: Percentage of treated /control was determined for Ehrlich Ascites tumor after intraperitoneal administration at a dose of 250 mg/kg in mice; assay type: functional; summary of the method: as §3
[20] = system: Mus musculus; test: Percentage of treated /control was determined for Ehrlich Ascites tumor after intraperitoneal administration at a dose of 90 mg/kg in mice; assay type: functional; summary of the method: as §3
[21] = system: Mus musculus; test: Antitumor activity against Ehrlich Ascites tumor after intraperitoneal administration at a dose of 200 mg/kg in mice; 6/6; assay type: functional
[22] = system: Mus musculus; test: Number of toxic death/ no of treated mice was determined for Ehrlich Ascites tumor after intraperitoneal administration at a dose of 400 mg/kg in mice; 6/6; assay type: functional
[23] = system: Mus musculus; test: Number of toxic death/ no of treated was determined for P-388 ascitic leukemia in mice, at a dose of 400 mg/kg; 6/6; assay type: functional
[24] = system: Mus musculus; test: Long term survivors/no of treated mice was determined for Ehrlich Ascites tumor after intraperitoneal administration at a dose of 90 mg/kg in mice; 5/10; assay type: functional
[25] = system: Mus musculus; test: Long term survivors/no of treated mice was determined for Ehrlich Ascites tumor after intraperitoneal administration at a dose of 250 mg/kg in mice; 15/18
[26] = system: Mus musculus; test: Long term survivors/no of treated mice was determined for Ehrlich Ascites tumor after intraperitoneal administration at a dose of 200 mg/kg in mice; 18/18
[27] = system: Mus musculus; test: Long term survivors/no of treated mice was determined for Ehrlich Ascites tumor after intraperitoneal administration at a dose of 150 mg/kg in mice; 15/18

COc1cc2c(ccc3c4cc(OC)c(OC)cc4c[n+](C)c23)cc1O.[Cl-] [FAGARONINE]
EC50 [1]: 0.7 µg/mL | T/C [2]: 290%

COc1cc2c[n+](C)c3c4cc5c(cc4ccc3c2cc1OC)OCO5.[Cl-] [NITIDINE CHLORIDE]
T/C [3]: 129%

O=[N+]([O-])c1ccc2c(ccc3oc4ccccc4[n+]32)c1.[O-][Cl+3]([O-])([O-])[O-]
EC50 [4]: 15 µg/mL | EC50 [1]: 12 µg/mL

O=[N+]([O-])c1ccc2c(ccc3sc4ccccc4[n+]32)c1.[O-][Cl+3]([O-])([O-])[O-]
EC50 [4]: 0.9 µg/mL | EC50 [1]: 0.6 µg/mL | Survival [5]: 6 | Survival [6]: 0 | Survival [7]: 3 | Survival [8]: 6 | Survival [9]: 0 | Survival [10]: 6 | Survival [11]: 6 | LTS [12]: 12 | Survival [13]: 6 | T/C [14]: 218% | T/C [15]: 153% | T/C [16]: 35.8% | T/C [17]: -0.4% | T/C [18]: -6.2% | T/C [19]: -2.5% | T/C [20]: 57.3% | Survival [21]: 6 | Toxicity [22]: 6 | Toxicity [23]: 6 | LTS [24]: 5 | LTS [25]: 15 | LTS [26]: 18 | LTS [27]: 15
